Consider 16 compounds from ChEMBL document CHEMBL1811873, “Peroxisome proliferator-activated receptor agonists with phenethylphenylphthalimide skeleton derived from thalidomide-related liver X receptor antagonists: relationship between absolute configuration and subtype selectivity” (Bioorg Med Chem, 2011).

As a reminder, the EC50 is the concentration at which the effect is half-maximal.

Molecules are shown by their SMILES. Activity calls are given as the source filed them. No cut-off for these calls is given here.

Holding throughout (assay type): functional, cell-based
Assay [1] concerns the target T1, Peroxisome proliferator-activated receptor delta (Homo sapiens, UniProt Q03181).
T1 sequence (Q03181 whole entry): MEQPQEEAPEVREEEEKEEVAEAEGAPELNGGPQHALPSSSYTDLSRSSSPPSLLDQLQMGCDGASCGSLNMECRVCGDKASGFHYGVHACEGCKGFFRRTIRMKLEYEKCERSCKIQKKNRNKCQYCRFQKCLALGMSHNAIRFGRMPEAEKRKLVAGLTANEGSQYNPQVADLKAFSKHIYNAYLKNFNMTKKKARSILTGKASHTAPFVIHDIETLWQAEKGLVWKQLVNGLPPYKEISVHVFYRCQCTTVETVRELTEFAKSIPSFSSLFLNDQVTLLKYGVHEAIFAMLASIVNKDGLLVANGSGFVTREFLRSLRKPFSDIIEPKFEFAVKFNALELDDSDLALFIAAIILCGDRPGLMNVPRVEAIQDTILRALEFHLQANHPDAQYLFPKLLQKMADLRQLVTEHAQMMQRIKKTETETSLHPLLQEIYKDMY
The assay can be described thus: Agonist activity at PPARdelta expressed in HEK293 after 8 hrs by luciferase reporter gene assay. The essentials: (§1)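 HEK293 cells grown in DMEM with 5% FBS at 37 °C in 5% CO2 were calcium-phosphate co-transfected with CMX-GAL4N-hPPAR LBD (subtype-specific), TK-MH100x4-LUC reporter and CMX β-galactosidase for normalization. Compounds were added 8 h post-transfection. Luciferase was read by luminometer and β-galactosidase by plate reader. Values are normalized averages; triplicate, repeated at least twice.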
On the technique in general: In a reporter assay the amount or activity of a reporter protein is the signal.

The target of assay [2] is T2, Peroxisome proliferator-activated receptor alpha (Homo sapiens) (UniProt Q07869).
T2 sequence (whole entry): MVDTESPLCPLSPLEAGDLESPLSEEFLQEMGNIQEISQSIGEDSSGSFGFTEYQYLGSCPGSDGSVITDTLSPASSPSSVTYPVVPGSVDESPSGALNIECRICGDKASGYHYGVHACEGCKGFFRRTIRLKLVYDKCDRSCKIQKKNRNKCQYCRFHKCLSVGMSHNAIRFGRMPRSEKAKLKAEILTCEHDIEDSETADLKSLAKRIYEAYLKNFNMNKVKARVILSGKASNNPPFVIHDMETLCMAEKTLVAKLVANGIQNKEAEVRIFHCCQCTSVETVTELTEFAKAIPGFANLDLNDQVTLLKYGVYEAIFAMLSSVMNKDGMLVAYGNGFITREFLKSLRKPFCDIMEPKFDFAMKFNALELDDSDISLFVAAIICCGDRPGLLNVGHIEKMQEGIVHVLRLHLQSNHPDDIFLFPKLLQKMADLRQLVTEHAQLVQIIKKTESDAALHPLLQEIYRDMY
The assay can be described thus: Agonist activity at human PPARalpha expressed in HEK293 after 8 hrs by luciferase reporter gene assay relative to fenofibric acid. The essentials: (§2)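 GAL4N-hPPAR LBD chimera with TK-MH100x4-LUC reporter in calcium-phosphate-transfected HEK293 (DMEM, 5% FBS), compounds added 8 h post-transfection. Luciferase was normalized to β-galactosidase. Percent efficacy (Emax) was taken at the maximal stimulatory response relative to 10 µM fenofibric acid (PPARα), 100 nM GW501516 (PPARδ) or 10 µM ciglitazone (PPARγ). Triplicate, at least twice.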

Assay [3] addresses T3, Peroxisome proliferator-activated receptor gamma (Homo sapiens) (UniProt P37231).
T3 sequence (whole entry): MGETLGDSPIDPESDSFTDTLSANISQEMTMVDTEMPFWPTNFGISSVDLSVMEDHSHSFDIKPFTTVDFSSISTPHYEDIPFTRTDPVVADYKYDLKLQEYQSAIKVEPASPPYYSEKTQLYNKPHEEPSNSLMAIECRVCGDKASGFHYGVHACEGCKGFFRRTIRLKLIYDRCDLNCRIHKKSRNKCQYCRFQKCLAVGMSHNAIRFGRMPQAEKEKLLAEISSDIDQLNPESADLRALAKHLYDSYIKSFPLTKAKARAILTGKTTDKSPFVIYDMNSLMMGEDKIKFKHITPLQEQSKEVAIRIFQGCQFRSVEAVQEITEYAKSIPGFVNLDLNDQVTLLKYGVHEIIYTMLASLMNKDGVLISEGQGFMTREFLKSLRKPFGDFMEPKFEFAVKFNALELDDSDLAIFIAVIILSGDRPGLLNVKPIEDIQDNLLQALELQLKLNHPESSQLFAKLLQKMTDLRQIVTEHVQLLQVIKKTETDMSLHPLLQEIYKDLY
The experiment in a line: Agonist activity at PPARgamma expressed in HEK293 after 8 hrs by luciferase reporter gene assay relative to ciglitazone. The procedure, abridged: as §2

The target in assay [4] is T4, Peroxisome proliferator-activated receptor gamma (Homo sapiens, UniProt P37231).
T4 sequence (P37231 whole entry): T3 sequence (whole entry)
The assay can be described thus: Agonist activity at PPARgamma expressed in HEK293 after 8 hrs by luciferase reporter gene assay. The procedure, abridged:
as §1

In assay [5] the target is T5, Bile acid receptor (Homo sapiens) (UniProt Q96RI1).
T5 sequence (whole entry): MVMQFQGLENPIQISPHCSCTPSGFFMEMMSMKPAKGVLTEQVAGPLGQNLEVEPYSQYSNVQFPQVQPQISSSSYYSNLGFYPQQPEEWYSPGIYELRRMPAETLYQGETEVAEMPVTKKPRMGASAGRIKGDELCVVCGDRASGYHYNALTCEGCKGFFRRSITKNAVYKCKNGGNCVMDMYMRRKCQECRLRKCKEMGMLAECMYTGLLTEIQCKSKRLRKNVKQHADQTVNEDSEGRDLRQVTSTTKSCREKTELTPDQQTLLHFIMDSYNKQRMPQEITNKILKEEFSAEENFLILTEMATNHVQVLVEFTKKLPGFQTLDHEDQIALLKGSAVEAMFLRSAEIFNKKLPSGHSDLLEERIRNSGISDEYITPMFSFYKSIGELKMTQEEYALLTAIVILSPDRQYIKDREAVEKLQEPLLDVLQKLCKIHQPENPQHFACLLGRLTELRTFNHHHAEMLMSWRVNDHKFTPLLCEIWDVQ
The experiment in a line: Antagonist activity at FXR transfected in HEK293 cells by luciferase reporter gene assay.

Assay [6] deals with T6, Peroxisome proliferator-activated receptor delta (Homo sapiens) (UniProt Q03181).
T6 sequence (whole entry): T1 sequence (Q03181 whole entry)
The assay can be described thus: Agonist activity at human PPARdelta expressed in HEK293 after 8 hrs by luciferase reporter gene assay relative to GW501516. The procedure, abridged:
as §2

The target of assay [7] is T7, Peroxisome proliferator-activated receptor alpha (Homo sapiens, UniProt Q07869).
T7 sequence (Q07869 whole entry): T2 sequence (whole entry)
The experiment in a line: Agonist activity at human PPARalpha expressed in HEK293 after 8 hrs by luciferase reporter gene assay. The procedure, abridged:
as §1

The target in assay [8] is T5, Bile acid receptor (Homo sapiens). The experiment in a line: Agonist activity at FXR transfected in HEK293 cells by luciferase reporter gene assay.

Consider `CCC(Cc1ccc(CCc2ccc(N3C(=O)c4ccccc4C3=O)cc2OC)cc1)C(=O)O` (racemic), for which the EC50 in assay [1] came to 11 µM; in assay [4], 8.5 µM; in assay [7], 3.4 µM. Also, the Emax was determined as 73% in assay [2], 78% in assay [3] and 24% in assay [6]. For the same compound, the result in assay [5] and in assay [8] was inactive.

Turning to `CCCOc1cc(N2C(=O)c3ccccc3C2=O)ccc1CCc1ccc(CC(CC)C(=O)O)cc1` (racemic), the EC50 in assay [1] was determined as 2.9 µM; in assay [4], 6.9 µM; in assay [7], 1.7 µM. Further, the values for the Emax in assay [2], in assay [3] and in assay [6] were 70%, 26% and 40%, respectively. The outcome in assay [5] and in assay [8] was inactive.

Regarding `CC[C@@H](Cc1ccc(CCc2ccc(N3C(=O)c4ccccc4C3=O)cc2OC)cc1)C(=O)O`, the values for the EC50 in assay [1], in assay [4] and in assay [7] were 7.3 µM, 7.1 µM and 8.9 µM, respectively. Also, the results for the Emax in assay [2], in assay [3] and in assay [6] were 66%, 102% and 41%, respectively.

Consider `CCOc1cc(N2C(=O)c3ccccc3C2=O)ccc1CCc1ccc(C[C@H](CC)C(=O)O)cc1`, for which the EC50 in assay [1] was 1.9 µM; in assay [4] it was 3.2 µM; in assay [7], 1.7 µM. The values for the Emax in assay [2], in assay [3] and in assay [6] were 69%, 62% and 29%, respectively.

With `CCOc1cc(N2C(=O)c3ccccc3C2=O)ccc1CCc1ccc(C[C@@H](CC)C(=O)O)cc1`, the 50% effective concentration (EC50) stood at 9.7 µM in assay [1], 6.9 µM in assay [4] and 1.1 µM in assay [7]. In addition, the Emax in assay [2] was found to be 126%; in assay [3] it was 23%; in assay [6] it was 12%.

As to `CCC(Cc1ccc(CCc2ccc(N3C(=O)c4ccccc4C3=O)cc2O)cc1)C(=O)O` (centres undefined), the EC50 in assay [1] was 25 µM; in assay [4], 17 µM; in assay [7], 14 µM. For the same compound, the results for the Emax in assay [2], in assay [3] and in assay [6] were 20%, 21% and 7%, respectively.

As to `O=C(O)CCCCc1ccc(CCc2ccc(N3C(=O)c4ccccc4C3=O)cc2)cc1`, the results for the Emax in assay [2], in assay [3] and in assay [6] were 4%, 7% and 4%, respectively.

Consider `O=C(O)CCCCCCc1ccc(CCc2ccc(N3C(=O)c4ccccc4C3=O)cc2)cc1`, for which the Emax in assay [2] is 8%; in assay [3] it was 5%; in assay [6], 4%.

Take `CCCOc1cc(N2C(=O)c3ccccc3C2=O)ccc1CCc1ccc(C[C@@H](CC)C(=O)O)cc1`: the figures for the Emax in assay [2], in assay [3] and in assay [6] were 70%, 7% and 8%, respectively. For the same compound, a half-maximal effect in assay [7] (EC50) was put at 2.5 µM.

`O=C(O)c1ccc(CCc2ccc(N3C(=O)c4ccccc4C3=O)cc2)cc1`: the Emax is 14% in assay [2], 2% in assay [3] and 0% in assay [6]. For the same compound, the half-maximal effective concentration (EC50) in assay [7] turned out to be 33 µM.

For `CCOc1cc(N2C(=O)c3ccccc3C2=O)ccc1CCc1ccc(CC(CC)C(=O)O)cc1` (racemic), the EC50 in assay [1] was 4.8 µM; in assay [4], 9.3 µM; in assay [7] it was 1.4 µM. In addition, the values for the Emax in assay [2], in assay [3] and in assay [6] were 102%, 49% and 33%, respectively. Moreover, the result in assay [5] and in assay [8] was inactive.

For the compound `O=C(O)CCCCCOc1ccc(CCc2ccc(N3C(=O)c4ccccc4C3=O)cc2)cc1`, the values for the Emax in assay [2], in assay [3] and in assay [6] were 0%, 6% and 0%, respectively. Besides, the outcome in assay [5] and in assay [8] was inactive.

Regarding `CCCOc1cc(N2C(=O)c3ccccc3C2=O)ccc1CCc1ccc(C[C@H](CC)C(=O)O)cc1`, the figures for the EC50 in assay [1], in assay [4] and in assay [7] were 1.8 µM, 5.2 µM and 1.7 µM, respectively. For the same compound, the figures for the Emax in assay [2], in assay [3] and in assay [6] were 87%, 36% and 54%, respectively.

Consider `CCCCOc1cc(N2C(=O)c3ccccc3C2=O)ccc1CCc1ccc(CC(CC)C(=O)O)cc1` (centres undefined), for which the EC50 in assay [1] was determined as 3.2 µM; in assay [4], 7.9 µM; in assay [7], 1.8 µM. Moreover, the figures for the Emax in assay [2], in assay [3] and in assay [6] were 63%, 36% and 32%, respectively. Moreover, the result in assay [5] and in assay [8] was inactive.

On to `CC[C@H](Cc1ccc(CCc2ccc(N3C(=O)c4ccccc4C3=O)cc2OC)cc1)C(=O)O`, for which the values for the Emax in assay [2], in assay [3] and in assay [6] were 103%, 40% and 8%, respectively. In addition, the 50% effective concentration (EC50) in assay [4] was 12 µM; in assay [7], 4.5 µM.

Consider `CCC(Cc1ccc(CCc2ccc(N3C(=O)c4ccccc4C3=O)cc2)cc1)C(=O)O` (centres undefined), for which the values for the EC50 in assay [1], in assay [4] and in assay [7] were 14 µM, 11 µM and 6.6 µM, respectively. Moreover, the Emax came to 72% in assay [2], 42% in assay [3] and 22% in assay [6]. In addition, the result in assay [5] and in assay [8] was inactive.
